# Where two headings read alike, the source gives them in different places.
# Experiments:
# [1] = system: rat liver microsomes (RLMs); assay: Michaelis–Menten kinetics of rivaroxaban metabolism in RLMs; type: in vitro ADME, Sprague–Dawley rat
# Procedure, shortened: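 Rat liver microsomes (1 mg/ml, 100 mM potassium phosphate, pH 7.4) were incubated with substrate over nine levels spanning 1–200 μM. Preincubation was 5 min at 37 °C, then 1 mM NADPH (final) started a 30 min reaction. It was stopped with acetonitrile plus diazepam IS, centrifuged, and the supernatant was run on UPLC‑MS/MS (positive ESI, MRM). Km came from a Michaelis–Menten fit; mean ± SD, n = 3.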
# [2] = type: in vivo, Sprague–Dawley rat
# [3] = cited from earlier work
# [4] = with ticagrelor, rats; cited from earlier work
# [5] = system: rivaroxaban metabolism in rat liver microsomes (RLMs); assay: Inhibition of rivaroxaban metabolism by naringenin in rat liver microsomes; type: in vitro ADME, Sprague–Dawley rat; details: RLMs, Lineweaver-Burk plot
# Procedure, shortened: (§1)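 Flavonoid test compound and substrate were incubated with rat liver microsomes (1 mg/ml) in 100 mM potassium phosphate, pH 7.4. After 5 min preincubation at 37 °C, 1 mM NADPH (final) started the reaction, which ran 30 min. It was quenched with acetonitrile plus diazepam IS, centrifuged and analysed by UPLC‑MS/MS. IC50 used 10 μM substrate with test compound at 1–100 μM.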
# [6] = system: rivaroxaban metabolism in rat liver microsomes; assay: as above; type: in vitro ADME, Sprague–Dawley rat; details: Sprague-Dawley, rat, rat liver microsomes, pH 7.4, probe rivaroxaban (10 μM)
# Procedure, shortened: as §1
# [7] = pre-treatment of rats with naringenin for 2 weeks vs control; cited from earlier work
# [8] = Control group: rivaroxaban 10 mg/kg oral gavage only, rats, n = 6
# [9] = pretreatment of rat with naringenin for 14 days
# [10] = 10 mg rivaroxaban in combination with 200 mg ketoconazole once daily
# [11] = co-administration with rifampicin
# [12] = single-dose rivaroxaban co-administrated with ritonavir
smiles,measurement,setting,value
O=C(NC[C@H]1CN(c2ccc(N3CCOCC3=O)cc2)C(=O)O1)c1ccc(Cl)s1 [rivaroxaban],Km,"[1]; read-out: Km of rivaroxaban metabolism, rivaroxaban 1-200 μM",18.4 µM
same,Vmax of rivaroxaban metabolism,[1]; rivaroxaban 1-200 μM,4.35 pmol/min/mg
same,AUC(0–t),"[2]; Control group: rivaroxaban 10 mg/kg oral gavage only, rats (abstract)",2406.28 ± 519.69 µg/h/L
same,AUC(0–t),[2]; [8],2406.28 ± 519.69 µg/h/L
same,AUC(0–∞),[2]; [8],2438.52 ± 529.29 ng/mL/h
same,AUC(0–t),"[2]; Experimental group: naringenin 10 mg/kg/day for 2 weeks, then rivaroxaban 10 mg/kg oral, rats (abstract)",4005.04 ± 1172.76 µg/h/L
same,Tmax,"[2]; male, Sprague-Dawley, rat, plasma, po, 10 mg/kg",3.4 ± 0.548 h
same,"increase of AUC of rivaroxaban, experimental group vs control",[2]; [9],1.7 times
same,"increase of Cmax of rivaroxaban, experimental group vs control",[2]; [9],1.6 times
same,increase of AUC of rivaroxaban,[3]; [10],82%
same,increase of Cmax of rivaroxaban,[3]; [10],53%
same,reduction of body clearance rate of rivaroxaban,[3]; [10],45%
same,decrease of AUC of rivaroxaban,[3]; [11],50%
same,decrease of Cmax of rivaroxaban,[3]; [11],22%
same,increase of AUC of rivaroxaban,[3]; [12],150%
same,increase of Cmax of rivaroxaban,[3]; [12],60%
same,increase of AUC of rivaroxaban,[4],more than twice
same,increase of Cmax of rivaroxaban,[4],more than twice
O=C1C[C@@H](c2ccc(O)cc2)Oc2cc(O)cc(O)c21 [naringenin],inhibition type,[5],mixed inhibition
same,Ki,"[5]; rivaroxaban 5-40 μM, naringenin 0-80 μM",54.9 µM
same,IC50 at 30 min,[6],38.9 µM
C[C@@H]1CCN(C(=O)CC#N)C[C@@H]1N(C)c1ncnc2[nH]ccc12 [tofacitinib],increase of AUC of tofacitinib,[7],1.76 fold

# From publication PMC8099043 (Pharmacology Research & Perspectives, 2021)
